NF-kB neuron act: compounds increasing NF-kB expression in human neuronal cells. actives 1.6% (n = 190,000). NF-kB reporter expression; stronger effect = higher value. AID 1239. fold change at 12.5 µM; in the data active means fold change above about 3.3
STAT3 act: activators of IL-6 induced STAT3 signaling; activation (% of control), % at 5.6 µM; U3A cells, IL-6 STAT3-luciferase reporter, luminescence; 100% = signal with IL-6 EC80 alone; actives 0.91% (n = 190,000); AID 871;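 active means activation above the screen-wide mean of compound activation plus 3 SD, cut at about 130% in these data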
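Test system: Human STAT1-deficient U3A cells with stable STAT3-luciferase reporter | Also added: Interleukin-6, 33 ng/mL | Timing: Compound pre-incubation 1 h before IL-6, then 6 h stimulation at 37 °C | Technique: Luciferase reporter luminescence | Read-out: Percent of IL-6-only median luminescence | Benchmarks: IL-6-only wells as 100% reference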
STAT1 blocker: STAT1 signaling inhibition. AID 920. NIH 3T3 STAT1-luciferase reporter, IFN-gamma, luminescence. actives 0.35% (n = 200,000). inhibition, % at 5.5 µM;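 active means inhibition above a set limit, the mean inhibition across all tested compounds plus 3 SD, cut at about 34% in these data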
STAT1 activator: increases IFN-gamma driven STAT1 reporter signal; actives 2.6% (n = 200,000); NIH 3T3 STAT1-luciferase reporter, luminescence; 100% = IFN-gamma alone, no compound; activation (% of control), % at 5.5 µM; AID 932;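 active means activation above the screen-wide mean activation plus 3 SD, cut at about 130% in these data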
STAT3 inh-1: inhibitors of IL-6 induced STAT3 signaling. U3A cells, IL-6 STAT3-luciferase reporter, luminescence; host cell line lacks STAT1. inhibition, % at 5.5 µM. actives 0.89% (n = 190,000);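 active means inhibition above the mean inhibition across all screened compounds plus 3 SD, cut at about 44% in these data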
APP 5'UTR act: APP 5'UTR luciferase reporter activation. SH-SY5Y APP 5'UTR luciferase reporter, luminescence; zero percent = DMSO vehicle wells. activation, % at 2 µM. actives 1% (n = 190,000). AID 1276;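 active means activation above a set limit, based on mean plus 3 SD of controls, cut at about 140% in these data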
STAT3 inh-2: STAT3 inhibition, confirmation assay; inhibition, % at 5.7 µM; shares compounds with STAT3 inh-1; AID 1265; actives 45% (n = 1,200); U3A cells, IL-6 STAT3 luciferase reporter, luminescence; cell line lacks STAT1;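 active means inhibition above the hit cutoff computed for the primary STAT3 screen, cut at about 44% in these data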
NFkB inh STAT3ct: NF-kappaB inhibition in STAT3 inhibitor counter-screen; AID 1308; actives 36% (n = 1,200); inhibition, % at 5.7 µM; shares compounds with STAT3 inh-1; HEK293T NF-kB luciferase reporter, TNF-alpha induced;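 active means inhibition above the mean of solvent-only control wells plus 3 SD, cutoff set per campaign, cut at about 13% in these data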
STAT1 inh 2: STAT1 inhibition in STAT3 inhibitor counter-screen. inhibition, % at 5.7 µM. actives 27% (n = 1,200). shares compounds with STAT3 inh-1. NIH 3T3 STAT1-luciferase reporter, IFN-gamma induced, luminescence. AID 1317;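 active means inhibition above the mean plus 3 SD of solvent-only control wells, limit set per screening run, cut at about 16% in these data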
A number is an active result; - = inactive; . = no result given. A selection: hits, their analogues and other compounds. The true share with any hit is near 5.1%.

SMILES	NF-kB neuron act	STAT3 act	STAT1 blocker	STAT1 activator	STAT3 inh-1	APP 5'UTR act	STAT3 inh-2	NFkB inh STAT3ct	STAT1 inh 2
Cc1c(N=C2NC(=O)/C(=C/c3cccc([N+](=O)[O-])c3)S2)c(=O)n(-c2ccccc2)n1C	-	-	-	-	-	-	.	.	.
O=C(Nc1ccccn1)c1ccco1	-	-	-	-	-	-	.	.	.
CC1CCN(S(=O)(=O)c2ccc3c(c2)oc(=O)n3CC(=O)NCc2ccc3c(c2)OCO3)CC1	-	-	-	-	44	-	-	-	17
CC(C)COC(=O)c1ccc2c(c1O)C(=O)c1ccccc1C2=O	-	-	-	-	46	-	-	-	-
Cc1[nH]nc2c1C1(CCN(C(=O)OCc3ccccc3)CC1)C(C#N)=C(N)O2	-	-	-	-	49	-	-	-	-
O=C(Nc1n[nH]c(C(F)(F)F)n1)C1CC1	-	-	-	-	-	-	.	.	.
O=C(/C=C/c1ccccc1Cl)Nc1cccc(O)c1	12	-	-	-	64	191	-	14	17
N=c1c2c(n(Cc3cccc(Cl)c3)c3c1CCC3)CCCC2	-	-	-	-	54	-	45	-	25
CCOc1ccc(-n2c(-c3ccc(OC)cc3)c[n+]3c2CCCCC3)cc1	-	-	-	-	85	-	87	15	33
Cc1cccc(Nc2cc(=O)[nH]c(=O)[nH]2)c1	-	-	-	-	-	-	.	.	.
Cc1ccc(CC2S/C(=C(/C#N)C(=O)NCc3ccco3)N(c3ccccc3)C2=O)cc1 (stereo unspecified)	-	-	-	-	-	-	.	.	.
O=C(Nc1ccc(N2CCCCC2)cc1)c1ccccc1	5.7	-	-	-	66	164	-	-	-
Cc1nc(N)sc1-c1csc(Nc2ccc(Cl)cn2)n1	-	-	-	-	-	-	.	.	.
CC(=O)c1cn(CC(=O)Nc2ccc(C)c(C)c2)c2ccccc12	-	-	-	-	67	-	53	19	18
COc1ccc(N(C(=O)CCl)C(C(=O)NCCc2ccccc2)c2cccs2)cc1 (stereo unspecified)	-	-	-	-	62	-	92	-	21
CC1(C)Cc2ccccc2-c2nnc(SCC(=O)N3CCN(c4ccccc4)CC3)n21	-	-	-	-	44	-	-	-	-
COc1cc(CC(=O)OCC(=O)Nc2sccc2C(N)=O)cc(OC)c1OC	-	-	-	-	58	-	55	-	22
Cc1cc(/C=C2/SC(=S)N(c3cccc(C(F)(F)F)c3)C2=O)c(C)n1-c1cccnc1	.	-	-	-	78	-	84	33	31
CCCOc1ccc(-c2nc[nH]c2[N+](=O)[O-])cc1	-	-	-	-	-	-	.	.	.
Fc1ccccc1Nc1n[nH]c(=S)s1	-	-	-	-	-	-	.	.	.
O=C(Nc1nc(-c2cccnc2)cs1)c1ccccc1Cl	-	-	-	-	-	-	.	.	.
Cn1cc(C(=O)c2ccc(Cl)cc2)cc1-c1nc2ccccc2n1C	-	-	-	-	46	.	-	-	-
Cc1sc2ncnc(NCCc3ccc(S(N)(=O)=O)cc3)c2c1C	-	-	-	-	74	-	80	29	30
COc1ccc(S(=O)(=O)N2CCOCC2)cc1NC(=O)Cn1nnc2ccccc2c1=O	-	-	-	-	-	-	.	.	.
Cc1nn(C(=O)c2ccc3c(c2)OCO3)c(N)c1-c1ccccc1	-	-	-	-	-	-	.	.	.
SMILES	NF-kB neuron act	STAT3 act	STAT1 blocker	STAT1 activator	STAT3 inh-1	APP 5'UTR act	STAT3 inh-2	NFkB inh STAT3ct	STAT1 inh 2
O=C(O)c1cccc(-c2nnn(Cc3ccccc3Cl)n2)c1	4.2	-	44	-	70	-	61	37	40
O=C(CSc1nnc2ccccn12)NNC(=O)c1ccc(Br)cc1	-	-	-	-	-	-	.	.	.
COC(=O)c1[nH]c2ccc(C)cc2c1NC(=O)CN1CCN(c2ccccc2)CC1	-	-	-	-	-	-	.	.	.
CN(C)S(=O)(=O)c1ccc(C(=O)Nc2nc(-c3cccs3)cs2)cc1	-	-	-	-	53	.	44	-	-
Cc1ccc2cc(CCNS(=O)(=O)c3ccc(F)cc3)c(=O)[nH]c2c1C	-	.	-	-	.	-	.	.	.
CCc1c(C)c2ccc(OCC(=O)OC(C)C)c(C)c2oc1=O	-	-	-	-	56	-	48	-	-
CCCc1ccc(OCc2ccc(C(=O)NCc3cccnc3)o2)c(OC)c1	-	-	-	-	-	-	.	.	.
O=C1c2ccccc2C(=O)N1CCCc1c[nH]c2ccccc12	-	-	-	-	-	-	.	.	.
Cc1ccc(S(=O)(=O)CC2CSc3nc4ccccc4n32)cc1 (stereo unspecified)	-	-	-	-	88	.	84	34	32
CC(=O)c1c(C)[nH]c(C(=O)COc2cc(C)ccc2C(C)C)c1C	-	-	-	-	68	-	73	21	22
CC(=O)c1c(C)[nH]c(C(=O)OCc2ccc(F)cc2Cl)c1C	-	-	-	-	48	-	54	-	-
Nc1ccc2c(c1)COc1ccccc1O2	-	-	-	-	-	-	.	.	.
CCN(CC)CCC(C)OC(=O)c1ccc(O)cc1O (stereo unspecified)	-	-	-	-	-	-	.	.	.
CSc1ncccc1C(=O)Nc1nnc(C2CC2)s1	-	-	-	-	-	-	.	.	.
CC(=O)c1cccc(NC(=S)N2c3ccccc3CC2C)c1 (stereo unspecified)	-	-	-	-	-	-	.	.	.
Nc1n[nH]c(N)c1N=Nc1ccc(Cl)cc1	-	-	-	-	-	-	.	.	.
O=C(Nc1ccc(S(=O)(=O)N2CCOCC2)cc1)c1ccc(CN2CCc3ccccc3C2)cc1	-	-	-	-	83	-	88	42	33
CCc1nc(N2CCN(C(=O)c3ccccc3)CC2)c2c3c(sc2n1)CCCC3	-	-	-	-	-	-	.	.	.
O=C(/C=C/c1ccc(Cl)cc1)Nc1ccc(CN2CCOCC2)cc1	-	-	-	-	45	-	62	14	-
Cc1cc(C(=O)CSc2nnc(-c3cccc(F)c3)n2N)c(C)n1Cc1ccc2c(c1)OCO2	-	-	-	-	47	-	-	-	-
O=C(COc1ccccc1)Nc1nccs1	-	-	-	-	-	-	.	.	.
COCC1CCN(C(=O)c2cc(COc3ccc4ncccc4c3)on2)CC1	-	-	-	-	55	-	53	22	23
COc1ccccc1OCC(=O)c1[nH]c(C)c(C(C)=O)c1C	-	-	-	-	56	-	46	-	-

Assay outcomes: PubChem, several laboratories
